Experimental data reported in ChEMBL document CHEMBL1255341, “Effect of ketoconazole on the pharmacokinetics of maribavir in healthy adults” (Antimicrob Agents Chemother, 2008).

Legend:
[1] = AUC (0 to t) in human at 400 mg, po administered with 400 mg ketoconazole after 7 days; assay type: ADME, organism-based; conditions: plasma
Method in brief: (§1)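 Healthy adults (n = 20) in a two-sequence crossover with a 1-week washout. Single oral 400 mg dose after overnight fast, 4 h post-dose fast; ketoconazole 400 mg oral given 1 h before in the combination period. Plasma sampled predose and 0.5–24 h; validated LC-MS/MS after solid-phase extraction (5–1,000 ng/ml). AUC0-t by log-linear trapezoidal method; AUC0-∞ = AUC0-t + Clast/λz.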

[2] = AUC (0 to infinity) in human at 400 mg, po administered with 400 mg ketoconazole after 7 days; assay type: ADME, organism-based; design: dose 400 mg, time infinity, route oral; conditions: plasma; method in brief: as §1
[3] = Terminal elimination half-life in human at 400 mg, po administered with 400 mg ketoconazole after 7 days; assay type: ADME, organism-based; conditions: in vivo
Method in brief: (§2)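 Crossover in healthy adults: single fasted oral 400 mg dose, alone or 1 h after oral ketoconazole 400 mg, with a 1-week washout. Plasma drawn predose through 24 h and assayed by LC-MS/MS. λz from log-linear terminal-phase regression; t1/2 = 0.693/λz; CL/F = dose/AUC0-∞; Vz/F = dose/(λz × AUC0-∞). Nominal times used.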

[4] = Tmax in human plasma at 400 mg, po after 24 hrs; assay type: ADME, organism-based
Method in brief: (§3)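 Fasted healthy adults got a single oral 400 mg dose, alone or 1 h after ketoconazole 400 mg orally, in crossover periods separated by 1 week. Blood taken predose and at 0.5, 1, 1.5, 2, 3, 4, 6, 8, 12, 16, 24 h; analytes measured by validated LC-MS/MS. Cmax and tmax read from the profiles; tmax ranks compared by ANOVA.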

[5] = Cmax in human plasma at 400 mg, po after 24 hrs; assay type: ADME, organism-based; design: dose 400 mg, route oral; method in brief: as §3
[6] = Terminal elimination half-life in human at 400 mg, po after 24 hrs; assay type: ADME, organism-based; conditions: in vivo; method in brief: as §2
[7] = AUC (0 to t) in human at 400 mg, po after 24 hrs; assay type: ADME, organism-based; design: time < 24 hr, dose 400 mg, route oral; conditions: plasma; method in brief: as §1
[8] = AUC (0 to infinity) in human at 400 mg, po after 24 hrs; assay type: ADME, organism-based; design: dose 400 mg, route oral, time infinity; conditions: plasma; method in brief: as §1
[9] = Volume of distribution with respect to oral bioavailability in human at 400 mg, po after 24 hrs; assay type: ADME, organism-based; conditions: in vivo, read-out: Vss/F; method in brief: as §2
[10] = Apparent oral clearance in human at 400 mg, po after 24 hrs; assay type: ADME, organism-based; conditions: in vivo; method in brief: as §2
[11] = tested on: Homo sapiens; experiment: Drug excretion in human at 400 mg, po after 24 hrs; assay type: ADME, organism-based; conditions: in vivo
Method in brief: (§4)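 24-h urine collected from the first void after the oral 400 mg dose, given alone or 1 h after ketoconazole 400 mg, in a crossover of healthy adults. Amount excreted (Ae) measured by LC-MS/MS after solid-phase extraction. Renal clearance = Ae/AUC0-24 from plasma sampled over 24 h.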

[12] = Cmax in human plasma at 400 mg, po administered with 400 mg ketoconazole after 7 days; assay type: ADME, organism-based; design: dose 400 mg, route oral; method in brief: as §3
[13] = Tmax in human plasma at 400 mg, po administered with 400 mg ketoconazole after 7 days; assay type: ADME, organism-based; method in brief: as §3
[14] = Volume of distribution with respect to oral bioavailability in human at 400 mg, po administered with 400 mg ketoconazole after 7 days; assay type: ADME, organism-based; conditions: in vivo, read-out: Vss/F; method in brief: as §2
[15] = Apparent oral clearance in human at 400 mg, po administered with 400 mg ketoconazole after 7 days; assay type: ADME, organism-based; conditions: in vivo; method in brief: as §2
[16] = tested on: Homo sapiens; experiment: Drug excretion in human at 400 mg, po administered with 400 mg ketoconazole […]; assay type: ADME, organism-based; conditions: in vivo; method in brief: as §4
[17] = Renal clearance in human at 400 mg, po administered with 400 mg ketoconazole after 7 days; assay type: ADME, organism-based, Kidney; conditions: in vivo; method in brief: as §4
[18] = tested on: Homo sapiens; experiment: Tmax in human plasma assessed as VP 44469 at 400 mg, po after 24 hrs; assay type: ADME, organism-based; conditions: in vivo; method in brief: as §3
[19] = tested on: Homo sapiens; experiment: Cmax in human plasma assessed as VP 44469 at 400 mg, po after 24 hrs; assay type: ADME, organism-based; design: dose 400 mg, route oral; conditions: in vivo; method in brief: as §3
[20] = tested on: Homo sapiens; experiment: Terminal elimination half-life in human assessed as VP 44469 at 400 mg, po after 24 hrs; assay type: ADME, organism-based; conditions: in vivo; method in brief: as §2
[21] = tested on: Homo sapiens; experiment: AUC (0 to t) in human assessed as VP 44469 at 400 mg, po after 24 hrs; assay type: ADME, organism-based, Plasma; design: dose 400 mg, time < 24 hr, route oral; conditions: in vivo; method in brief: as §1
[22] = tested on: Homo sapiens; experiment: AUC (0 to infinity) in human assessed as VP 44469 at 400 mg, po after 24 hrs; assay type: ADME, organism-based, Plasma; design: dose 400 mg, time infinity, route oral; conditions: in vivo; method in brief: as §1
[23] = tested on: Homo sapiens; experiment: Volume of distribution with respect to oral bioavailability in human assessed as VP 44469 at 400 mg, po after 24 hrs; assay type: ADME, organism-based; conditions: in vivo; method in brief: as §2
[24] = tested on: Homo sapiens; experiment: Apparent oral clearance in human assessed as VP 44469 at 400 mg, po after 24 hrs; assay type: ADME, organism-based; conditions: in vivo; method in brief: as §2
[25] = tested on: Homo sapiens; experiment: Drug excretion in human assessed as VP 44469 at 400 mg, po after 24 hrs; assay type: ADME, organism-based; conditions: in vivo; method in brief: as §4
[26] = tested on: Homo sapiens; experiment: Renal clearance in human assessed as VP 44469 at 400 mg, po after 24 hrs; assay type: ADME, organism-based, Kidney; conditions: in vivo; method in brief: as §4
[27] = tested on: Homo sapiens; experiment: Tmax in human plasma assessed as VP 44469 at 400 mg, po administered with 400 mg ketoconazole after 7 days; assay type: ADME, organism-based; conditions: in vivo, 168 h; method in brief: as §3
[28] = tested on: Homo sapiens; experiment: Cmax in human plasma assessed as VP 44469 at 400 mg, po administered with 400 mg ketoconazole after 7 days; assay type: ADME, organism-based; design: dose 400 mg, route oral; conditions: in vivo, 168 h; method in brief: as §3
[29] = tested on: Homo sapiens; experiment: Terminal elimination half-life in human assessed as VP 44469 at 400 mg, po administered with 400 mg ketoconazole after 7 days; assay type: ADME, organism-based; conditions: in vivo, 168 h; method in brief: as §2
[30] = tested on: Homo sapiens; experiment: AUC (0 to t) in human assessed as VP 44469 at 400 mg, po administered with 400 mg ketoconazole after 7 days; assay type: ADME, organism-based, Plasma; conditions: in vivo, 168 h; method in brief: as §1
[31] = tested on: Homo sapiens; experiment: AUC (0 to infinity) in human assessed as VP 44469 at 400 mg, po administered with 400 mg ketoconazole after 7 days; assay type: ADME, organism-based, Plasma; design: dose 400 mg, route oral, time infinity; conditions: in vivo, 168 h; method in brief: as §1
[32] = tested on: Homo sapiens; experiment: Volume of distribution with respect to oral bioavailability in human assessed as VP 44469 at 400 mg, po administered with 400 mg ketoconazole after 7 days; assay type: ADME, organism-based; conditions: in vivo, 168 h; method in brief: as §2
[33] = tested on: Homo sapiens; experiment: Apparent oral clearance in human assessed as VP 44469 at 400 mg, po administered with 400 mg ketoconazole after 7 days; assay type: ADME, organism-based; conditions: in vivo, 168 h; method in brief: as §2
[34] = tested on: Homo sapiens; experiment: Drug excretion in human assessed as VP 44469 at 400 mg, po administered with 400 mg ketoconazole […]; assay type: ADME, organism-based; conditions: in vivo
[35] = tested on: Homo sapiens; experiment: Renal clearance in human assessed as VP 44469 at 400 mg, po administered with 400 mg ketoconazole […]; assay type: ADME, organism-based, Kidney; conditions: in vivo
[36] = tested on: Homo sapiens; experiment: Toxicity in human assessed as dysgeusia at 400 mg, po after 24 hrs; assay type: organism-based; conditions: in vivo
Method in brief: (§5)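 Healthy volunteers (20 enrolled) given single oral 400 mg doses, with or without oral ketoconazole 400 mg 1 h before, in crossover with a 1-week washout. The investigator recorded all adverse events, grading severity and drug relatedness. Clinical labs ran the day before and after dosing, ECGs predose and at 2 and 4 h, and liver tests at the day-15 follow-up.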

[37] = tested on: Homo sapiens; experiment: Toxicity in human assessed as adverse event at 400 mg, po after 24 hrs; assay type: organism-based; conditions: in vivo; method in brief: as §5
[38] = tested on: Homo sapiens; experiment: Toxicity in human assessed as dysgeusia at 400 mg, po administered with 400 mg ketoconazole after 7 days; assay type: organism-based; conditions: in vivo, 168 h; method in brief: as §5
[39] = tested on: Homo sapiens; experiment: Toxicity in human assessed as headache at 400 mg, po administered with 400 mg ketoconazole after 7 days; assay type: organism-based; conditions: in vivo, 168 h; method in brief: as §5
[40] = tested on: Homo sapiens; experiment: Toxicity in human assessed as adverse event at 400 mg, po administered with 400 mg ketoconazole after 7 days; assay type: organism-based; conditions: in vivo, 168 h; method in brief: as §5

Question: Which results are given for `CC(C)Nc1nc2cc(Cl)c(Cl)cc2n1[C@H]1O[C@@H](CO)[C@H](O)[C@@H]1O` [MARIBAVIR]?
Answer: AUC(0-t) at 168 h [1]: 173 µg·h/mL; AUC(0-inf) [2]: 194 µg·h/mL; half-life [3]: 6.88 h; Tmax [4]: 1.7 h; Cmax [5]: 19800 ng/mL; half-life [6]: 5.73 h; AUC(0-t) at 24 h [7]: 119 µg·h/mL; AUC(0-inf) [8]: 126 µg·h/mL; Vd/F [9]: 27.5 L; CL/F [10]: 59.3 mL/min; Activity [11]: 4.12 mg; Cmax [12]: 21800 ng/mL; Tmax [13]: 1.9 h; Vd/F [14]: 21.6 L; CL/F [15]: 38.7 mL/min; Activity [16]: 9.86 mg; CL renal at 168 h [17]: 0.953 mL/min; Tmax [18]: 2.5 h; Cmax [19]: 1600 ng/mL; t1/2 [20]: 6.83 h; AUC [21]: 15.6 µg·h/mL; AUC [22]: 17.4 µg·h/mL; Vss/F [23]: 235 L; CL/F [24]: 23.8 L/h; Activity [25]: 110 mg; CL_renal [26]: 7637 mL/h; Tmax [27]: 5.5 h; Cmax [28]: 1000 ng/mL; t1/2 [29]: 11.8 h; AUC [30]: 14.7 µg·h/mL; AUC [31]: 20.5 µg·h/mL; Vz/F [32]: 342 L; CL/F [33]: 21.1 L/h; Activity [34]: 95 mg; CL_renal [35]: 6876 mL/h; Activity [36]: 47%; Activity [37]: 47%; Activity [38]: 35%; Activity [39]: 10%; Activity [40]: 45%
